Laboratory results reported in ChEMBL document CHEMBL1938298, “Synthesis and characterization of [¹²⁵I]2-iodo N-[(S)-{(S)-1-methylpiperidin-2-yl}(phenyl)methyl]3-trifluoromethyl-benzamide as novel imaging probe for glycine transporter 1” (Bioorg Med Chem, 2011).
Values belong to the compound of their own block, whether it stands above or below them. Calls of active or inactive are those of the source. No cut-off for these calls is given here.

What was measured:
[1] = system: Mus musculus; experiment: In vivo binding affinity to GlyT1 in ddY mouse brain striatum at 33.3 kBq, iv after 30 mins in presence of N-Me-SSR504734 2 mg/kg, iv administered 15 mins prior to compound administration relative to control; assay type: functional, organism-based; parameters: dose 2 mg/kg; settings: tested as the 125I-labelled form
[2] = target: T1, Sodium- and chloride-dependent glycine transporter 1 (Rattus norvegicus) (UniProt P28572); experiment: Binding affinity to GlyT1 in rat brain hippocampus at 0.03 to 0.04 nM preincubated for 20 mins in binding buffer before compound addition measured after 30 mins by autoradiography in presence of 0.01 mM NMDA receptor glycine site antagonist L-701,324 relative to control; assay type: tissue-based; settings: tested as the 125I-labelled form
T1 sequence (whole entry): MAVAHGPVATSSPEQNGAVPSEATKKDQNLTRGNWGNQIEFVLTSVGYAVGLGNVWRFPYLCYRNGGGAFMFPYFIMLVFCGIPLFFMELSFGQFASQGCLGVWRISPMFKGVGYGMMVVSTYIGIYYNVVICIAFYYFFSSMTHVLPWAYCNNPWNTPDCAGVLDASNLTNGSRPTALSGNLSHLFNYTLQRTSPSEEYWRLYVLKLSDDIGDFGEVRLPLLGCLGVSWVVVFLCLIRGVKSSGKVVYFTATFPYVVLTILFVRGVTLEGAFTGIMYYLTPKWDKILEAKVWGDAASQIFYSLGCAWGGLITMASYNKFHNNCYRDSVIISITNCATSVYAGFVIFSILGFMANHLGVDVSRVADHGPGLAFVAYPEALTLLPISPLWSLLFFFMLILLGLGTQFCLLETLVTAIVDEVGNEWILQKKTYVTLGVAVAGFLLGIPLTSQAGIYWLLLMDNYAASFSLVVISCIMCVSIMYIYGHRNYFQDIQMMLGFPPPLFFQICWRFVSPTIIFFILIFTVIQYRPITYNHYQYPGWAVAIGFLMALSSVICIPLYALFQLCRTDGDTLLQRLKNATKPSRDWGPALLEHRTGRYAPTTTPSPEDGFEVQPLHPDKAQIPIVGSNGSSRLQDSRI
Summary of the method: (§1)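 Rat brain sagittal sections (20 µm) preincubated 20 min at 25 °C in Tris-HCl buffer pH 7.5 (NaCl, KCl, MgCl2, CaCl2), then 30 min at 25 °C with [125I] tracer (100 kBq, 0.03–0.04 nM) plus competitor (10 µM; glycine 1 or 10 mM). Cold washes, imaging plate 3 days, ROI PSL minus background per mm². % control from ≥triplicate slices, three rats.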

[3] = system: Mus musculus; experiment: In vivo binding affinity to GlyT1 in ddY mouse brain hippocampus at 200 kBq, iv after 60 mins by autoradiography relative to control; assay type: functional, organism-based; settings: tested as the 125I-labelled form
Summary of the method: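 Ex vivo autoradiography in mice given 200 kBq [125I]tracer i.v. and killed at 60 min. Brains were removed, frozen on dry ice and cut into 20 µm sagittal cryosections, which were exposed to an imaging plate for 7 days. Regional signal was quantified as PSL/mm² (n = 5) and compared to control by Kruskal–Wallis with Dunn's post-test.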

[4] = target: T1, Sodium- and chloride-dependent glycine transporter 1 (Rattus norvegicus); experiment: Binding affinity to GlyT1 in rat brain thalamus at 0.03 to 0.04 nM preincubated for 20 mins in binding buffer before compound addition measured after 30 mins by autoradiography in presence of 0.01 mM GlyT1 inhibitor SSR504734 relative to control; assay type: tissue-based; settings: tested as the 125I-labelled form
[5] = target: T1, Sodium- and chloride-dependent glycine transporter 1 (Rattus norvegicus); experiment: Binding affinity to GlyT1 in rat brain thalamus at 0.03 to 0.04 nM preincubated for 20 mins in binding buffer before compound addition measured after 30 mins by autoradiography relative to control; assay type: tissue-based; settings: tested as the 125I-labelled form
[6] = system: Mus musculus; experiment: In vivo binding affinity to GlyT1 in ddY mouse brain thalamus at 33.3 kBq, iv after 30 mins in presence of SSR504734 2 mg/kg, iv administered 15 mins prior to compound administration relative to control; assay type: functional, organism-based; parameters: dose 2 mg/kg; settings: tested as the 125I-labelled form
[7] = target: T1, Sodium- and chloride-dependent glycine transporter 1 (Rattus norvegicus); experiment: Binding affinity to GlyT1 in rat brain cerebral cortex at 0.03 to 0.04 nM preincubated for 20 mins in binding buffer before compound addition measured after 30 mins by autoradiography in presence of 0.01 mM GlyT1 inhibitor SSR504734 relative to control; assay type: tissue-based; settings: tested as the 125I-labelled form; summary of the method: as §1
[8] = target: T1, Sodium- and chloride-dependent glycine transporter 1 (Rattus norvegicus); experiment: Binding affinity to GlyT1 in rat brain medullary region at 0.03 to 0.04 nM preincubated for 20 mins in binding buffer before compound addition measured after 30 mins by autoradiography in presence of 0.01 mM GlyT1 inhibitor SSR504734 relative to control; assay type: tissue-based; settings: tested as the 125I-labelled form; summary of the method: as §1
[9] = target: T1, Sodium- and chloride-dependent glycine transporter 1 (Rattus norvegicus); experiment: Binding affinity to GlyT1 in rat brain striatum at 0.03 to 0.04 nM preincubated for 20 mins in binding buffer before compound addition measured after 30 mins by autoradiography in presence of 1 mM GlyT1 substrate glycine relative to control; assay type: tissue-based; settings: tested as the 125I-labelled form
[10] = system: Lung; experiment: Drug uptake in ddY mouse lung at 11.1 kBq, iv after 15 min by gamma counting; assay type: ADME, organism-based; settings: in vivo
Summary of the method: (§2)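 Male ddY mice (6 weeks, 30–35 g) were given about 11.1 kBq of [125I]tracer in 0.1 mL i.v. via the tail vein. At each time point the animals were killed and organs dissected, weighed and gamma-counted. Uptake is expressed as % injected dose per gram of tissue, mean ± SD, n = 5–6.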

[11] = system: Mus musculus; experiment: In vivo binding affinity to GlyT1 in ddY mouse brain thalamus at 33.3 kBq, iv after 30 mins in presence of nonradioactive compound 2 mg/kg, iv administered 15 mins prior to compound administration relative to control; assay type: functional
[12] = system: Blood; experiment: Drug uptake in ddY mouse blood at 11.1 kBq, iv after 30 min by gamma counting; assay type: ADME, organism-based; settings: in vivo, 0.5 h
Summary of the method: (§3)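 Male ddY mice (6 weeks, 30–35 g) received about 11.1 kBq [125I]tracer in 0.1 mL i.v. via tail vein. Killed at set times, organs dissected and weighed, radioactivity gamma counted. Reported as % injected dose/g tissue, mean ± SD, n = 5–6.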

[13] = system: Lung; experiment: Drug uptake in ddY mouse lung at 11.1 kBq, iv after 180 min by gamma counting; assay type: ADME, organism-based; settings: in vivo, 3 h; summary of the method: as §2
[14] = system: Mus musculus; experiment: In vivo binding affinity to GlyT1 in ddY mouse brain medullary region at 33.3 kBq, iv after 30 mins in presence of nonradioactive compound 2 mg/kg, iv administered 15 mins prior to compound administration relative to control; assay type: functional, Medulla of organ
[15] = system: Kidney; experiment: Drug uptake in ddY mouse kidney at 11.1 kBq, iv after 0.5 min by gamma counting; assay type: ADME, organism-based; settings: in vivo; summary of the method: as §3
[16] = system: Kidney; experiment: Drug uptake in ddY mouse kidney at 11.1 kBq, iv after 15 min by gamma counting; assay type: ADME, organism-based; settings: in vivo; summary of the method: as §2
[17] = system: Liver; experiment: Drug uptake in ddY mouse liver at 11.1 kBq, iv after 15 min by gamma counting; assay type: ADME, organism-based; settings: in vivo; summary of the method: as §2
[18] = system: Kidney; experiment: Drug uptake in ddY mouse kidney at 11.1 kBq, iv after 180 min by gamma counting; assay type: ADME, organism-based; settings: in vivo, 3 h; summary of the method: as §2
[19] = system: Spleen; experiment: Drug uptake in ddY mouse spleen at 11.1 kBq, iv after 30 min by gamma counting; assay type: ADME, organism-based; settings: in vivo, 0.5 h; summary of the method: as §2
[20] = system: Pancreas; experiment: Drug uptake in ddY mouse pancreas at 11.1 kBq, iv after 180 min by gamma counting; assay type: ADME, organism-based; settings: in vivo, 3 h; summary of the method: as §2
[21] = system: Heart; experiment: Drug uptake in ddY mouse heart at 11.1 kBq, iv after 15 min by gamma counting; assay type: ADME, organism-based; settings: in vivo; summary of the method: as §3

Activity [2]: 90.9%
Activity [4]: 29.6%
Activity [5]: Active
Activity [7]: 29.3%
Activity [8]: 31.7%
Activity [9]: 122%
Compound: CN1CCCC[C@H]1[C@@H](NC(=O)c1cccc(C(F)(F)F)c1I)c1ccccc1
Activity [1]: Active
Activity [3]: inactive
Activity [6]: inactive

Drug uptake [10]: 15.24 % ID/g
Drug uptake [12]: 0.9 % ID/g
Drug uptake [13]: 9.34 % ID/g
Drug uptake [15]: 4.05 % ID/g
Drug uptake [16]: 8.86 % ID/g
Drug uptake [17]: 11.51 % ID/g
Drug uptake [18]: 6.97 % ID/g
Drug uptake [19]: 7.68 % ID/g
Drug uptake [20]: 4.84 % ID/g
Drug uptake [21]: 3.38 % ID/g
Compound: CN1CCCC[C@H]1[C@@H](NC(=O)c1cccc(C(F)(F)F)c1[125I])c1ccccc1
Activity [11]: 45%
Activity [14]: 53%
